# Assay results from ChEMBL document CHEMBL4689842, “EUbOPEN Chemogenomics Library wave 1” (2021).
# Tested on: HEK-293T
# Test: Multiplex assay against HEK293T;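 for Population Tubulin-Different-Phenotype (%): share of the cells with healthy nuclei that show this phenotype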
# Format: toxicity, cell-based
# Details: human
# In short: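 On a CQ1 microscope at 37°C and 5% CO2, live cells were imaged after compound addition. They had been stained at seeding with Hoechst33342, BioTracker Green Microtubule Cytoskeleton Dye, MitoTracker Red and Annexin V Alexa Fluor 680. CellPathfinder machine-learning gating assigned cells to Hoechst high-intensity objects or normal cells, normal cells to healthy, pyknosed or fragmented nuclei, and pyknosed cells to mitotic or apoptotic. Tubulin, mitochondrial-mass and membrane-permeability phenotypes are per cents of healthy-nucleus cells.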
# [1] = 12 h, 1 µM, compound concentration 1 uM, replicate 1
# [2] = 12 h, 1 µM, compound concentration 1 uM, replicate 2
# [3] = 12 h, 10 µM, compound concentration 10 uM, replicate 1
# [4] = 12 h, 10 µM, compound concentration 10 uM, replicate 2
# [5] = 24 h, 1 µM, compound concentration 1 uM, replicate 1
# [6] = 24 h, 1 µM, compound concentration 1 uM, replicate 2
# [7] = 24 h, 10 µM, compound concentration 10 uM, replicate 1
# [8] = 24 h, 10 µM, compound concentration 10 uM, replicate 2
# [9] = 48 h, 1 µM, compound concentration 1 uM, replicate 1
# [10] = 48 h, 1 µM, compound concentration 1 uM, replicate 2
# [11] = 48 h, 10 µM, compound concentration 10 uM, replicate 1
# [12] = 48 h, 10 µM, compound concentration 10 uM, replicate 2
compound,measurement,setting,value
Cc1ccc(C)c(Oc2ccncc2C(=O)N2CCN(C3CC3)c3ccccc32)c1,Population Apoptotic (%),[1],43%
same,Population Healthy Nuclei (%),[1],48%
same,Population Mitotic Cells (%),[1],56%
same,Population Normal (%),[1],91%
same,Population Pyknosed Nuclei (%),[1],44%
same,Total Cell Count,[1],385
same,Population Apoptotic (%),[2],16%
same,Population Healthy Nuclei (%),[2],42%
same,Population Mitotic Cells (%),[2],83%
same,Population Normal (%),[2],96%
same,Population Pyknosed Nuclei (%),[2],54%
same,Total Cell Count,[2],221
same,Population Apoptotic (%),[3],88%
same,Population Healthy Nuclei (%),[3],23%
same,Population Mitotic Cells (%),[3],11%
same,Population Normal (%),[3],78%
same,Population Pyknosed Nuclei (%),[3],62%
same,Total Cell Count,[3],200
same,Population Apoptotic (%),[4],56%
same,Population Healthy Nuclei (%),[4],14%
same,Population Mitotic Cells (%),[4],43%
same,Population Normal (%),[4],93%
same,Population Pyknosed Nuclei (%),[4],77%
same,Total Cell Count,[4],112
same,Population Apoptotic (%),[5],46%
same,Population Healthy Nuclei (%),[5],52%
same,Population Mitotic Cells (%),[5],53%
same,Population Normal (%),[5],89%
same,Population Pyknosed Nuclei (%),[5],38%
same,Total Cell Count,[5],403
same,Population Apoptotic (%),[6],11%
same,Population Healthy Nuclei (%),[6],53%
same,Population Mitotic Cells (%),[6],88%
same,Population Normal (%),[6],98%
same,Population Pyknosed Nuclei (%),[6],40%
same,Total Cell Count,[6],272
same,Population Apoptotic (%),[7],89%
same,Population Healthy Nuclei (%),[7],29%
same,Population Mitotic Cells (%),[7],10%
same,Population Normal (%),[7],82%
same,Population Pyknosed Nuclei (%),[7],53%
same,Total Cell Count,[7],213
same,Population Apoptotic (%),[8],68%
same,Population Healthy Nuclei (%),[8],24%
same,Population Mitotic Cells (%),[8],31%
same,Population Normal (%),[8],91%
same,Population Pyknosed Nuclei (%),[8],63%
same,Total Cell Count,[8],127
same,Population Apoptotic (%),[9],41%
same,Population Healthy Nuclei (%),[9],63%
same,Population Mitotic Cells (%),[9],58%
same,Population Normal (%),[9],91%
same,Population Pyknosed Nuclei (%),[9],26%
same,Total Cell Count,[9],567
same,Population Apoptotic (%),[10],18%
same,Population Healthy Nuclei (%),[10],77%
same,Population Mitotic Cells (%),[10],81%
same,Population Normal (%),[10],97%
same,Population Pyknosed Nuclei (%),[10],18%
same,Total Cell Count,[10],425
same,Population Apoptotic (%),[11],84%
same,Population Healthy Nuclei (%),[11],40%
same,Population Mitotic Cells (%),[11],15%
same,Population Normal (%),[11],84%
same,Total Cell Count,[11],206
same,Population Apoptotic (%),[12],76%
same,Population Healthy Nuclei (%),[12],48%
same,Population Mitotic Cells (%),[12],23%
same,Population Normal (%),[12],90%
same,Population Pyknosed Nuclei (%),[12],45%
same,Total Cell Count,[12],127
O=C(c1cc2c(cc1F)OC(c1ccc(F)cc1)(c1ccc(Cl)cc1Cl)O2)N1CCOCC1 (stereo not given),Population Apoptotic (%),[1],45%
same,Population Fragmented Nuclei (%),[1],17%
same,Population Healthy Nuclei (%),[1],37%
same,Population Hoechst High Intensity Objects (%),[1],12%
same,Population Membrane Permeable-Phenotype (%),[1],1%
same,Population Mitochondria Different-Phenotype (%),[1],87%
same,Population Mitotic Cells (%),[1],54%
same,Population Normal (%),[1],87%
same,Population Pyknosed Nuclei (%),[1],44%
same,Population Tubulin-Different-Phenotype (%),[1],54%
same,Total Cell Count,[1],214
same,Population Apoptotic (%),[2],16%
same,Population Fragmented Nuclei (%),[2],5%
same,Population Healthy Nuclei (%),[2],35%
same,Population Hoechst High Intensity Objects (%),[2],5%
same,Population Membrane Permeable-Phenotype (%),[2],3%
same,Population Mitochondria Different-Phenotype (%),[2],24%
same,Population Mitotic Cells (%),[2],84%
same,Population Normal (%),[2],94%
same,Population Pyknosed Nuclei (%),[2],59%
same,Population Tubulin-Different-Phenotype (%),[2],23%
same,Total Cell Count,[2],268
same,Population Apoptotic (%),[3],64%
same,Population Fragmented Nuclei (%),[3],10%
same,Population Healthy Nuclei (%),[3],17%
same,Population Hoechst High Intensity Objects (%),[3],17%
same,Population Membrane Permeable-Phenotype (%),[3],0%
same,Population Mitochondria Different-Phenotype (%),[3],94%
same,Population Mitotic Cells (%),[3],35%
same,Population Normal (%),[3],82%
same,Population Pyknosed Nuclei (%),[3],72%
same,Population Tubulin-Different-Phenotype (%),[3],97%
same,Total Cell Count,[3],264
same,Population Apoptotic (%),[4],54%
same,Population Fragmented Nuclei (%),[4],8%
same,Population Healthy Nuclei (%),[4],8%
same,Population Hoechst High Intensity Objects (%),[4],9%
same,Population Mitochondria Different-Phenotype (%),[4],58%
same,Population Mitotic Cells (%),[4],45%
same,Population Normal (%),[4],90%
same,Population Pyknosed Nuclei (%),[4],82%
same,Population Tubulin-Different-Phenotype (%),[4],83%
same,Total Cell Count,[4],153
same,Population Apoptotic (%),[5],48%
same,Population Fragmented Nuclei (%),[5],15%
same,Population Healthy Nuclei (%),[5],34%
same,Population Hoechst High Intensity Objects (%),[5],15%
same,Population Membrane Permeable-Phenotype (%),[5],0%
same,Population Mitochondria Different-Phenotype (%),[5],79%
same,Population Mitotic Cells (%),[5],51%
same,Population Normal (%),[5],84%
same,Population Pyknosed Nuclei (%),[5],50%
same,Population Tubulin-Different-Phenotype (%),[5],43%
same,Total Cell Count,[5],216
same,Population Apoptotic (%),[6],14%
same,Population Fragmented Nuclei (%),[6],3%
same,Population Healthy Nuclei (%),[6],60%
same,Population Hoechst High Intensity Objects (%),[6],3%
same,Population Membrane Permeable-Phenotype (%),[6],1%
same,Population Mitochondria Different-Phenotype (%),[6],36%
same,Population Mitotic Cells (%),[6],85%
same,Population Normal (%),[6],96%
same,Population Pyknosed Nuclei (%),[6],35%
same,Population Tubulin-Different-Phenotype (%),[6],39%
same,Total Cell Count,[6],330
same,Population Fragmented Nuclei (%),[7],11%
same,Population Healthy Nuclei (%),[7],19%
same,Population Hoechst High Intensity Objects (%),[7],16%
same,Population Membrane Permeable-Phenotype (%),[7],2%
same,Population Mitochondria Different-Phenotype (%),[7],86%
same,Population Normal (%),[7],83%
same,Population Pyknosed Nuclei (%),[7],68%
same,Population Tubulin-Different-Phenotype (%),[7],95%
same,Total Cell Count,[7],274
same,Population Apoptotic (%),[8],53%
same,Population Fragmented Nuclei (%),[8],9%
same,Population Healthy Nuclei (%),[8],13%
same,Population Hoechst High Intensity Objects (%),[8],7%
same,Population Membrane Permeable-Phenotype (%),[8],10%
same,Population Mitochondria Different-Phenotype (%),[8],63%
same,Population Mitotic Cells (%),[8],46%
same,Population Normal (%),[8],92%
same,Population Pyknosed Nuclei (%),[8],77%
same,Population Tubulin-Different-Phenotype (%),[8],89%
same,Total Cell Count,[8],154
same,Population Apoptotic (%),[9],57%
same,Population Fragmented Nuclei (%),[9],16%
same,Population Healthy Nuclei (%),[9],44%
same,Population Hoechst High Intensity Objects (%),[9],18%
same,Population Membrane Permeable-Phenotype (%),[9],0%
same,Population Mitochondria Different-Phenotype (%),[9],48%
same,Population Mitotic Cells (%),[9],42%
same,Population Normal (%),[9],81%
same,Population Pyknosed Nuclei (%),[9],38%
same,Population Tubulin-Different-Phenotype (%),[9],40%
same,Total Cell Count,[9],232
same,Population Apoptotic (%),[10],22%
same,Population Fragmented Nuclei (%),[10],5%
same,Population Healthy Nuclei (%),[10],76%
same,Population Hoechst High Intensity Objects (%),[10],3%
same,Population Membrane Permeable-Phenotype (%),[10],2%
same,Population Mitochondria Different-Phenotype (%),[10],11%
same,Population Mitotic Cells (%),[10],77%
same,Population Normal (%),[10],96%
same,Population Pyknosed Nuclei (%),[10],18%
same,Population Tubulin-Different-Phenotype (%),[10],29%
same,Total Cell Count,[10],557
same,Population Apoptotic (%),[11],53%
same,Population Fragmented Nuclei (%),[11],16%
same,Population Healthy Nuclei (%),[11],26%
same,Population Hoechst High Intensity Objects (%),[11],10%
same,Population Membrane Permeable-Phenotype (%),[11],19%
same,Population Mitochondria Different-Phenotype (%),[11],33%
same,Population Mitotic Cells (%),[11],46%
same,Population Normal (%),[11],89%
same,Population Pyknosed Nuclei (%),[11],57%
same,Population Tubulin-Different-Phenotype (%),[11],87%
same,Total Cell Count,[11],264
same,Population Apoptotic (%),[12],58%
same,Population Fragmented Nuclei (%),[12],8%
same,Population Healthy Nuclei (%),[12],24%
same,Population Hoechst High Intensity Objects (%),[12],8%
same,Population Membrane Permeable-Phenotype (%),[12],25%
same,Population Mitochondria Different-Phenotype (%),[12],61%
same,Population Mitotic Cells (%),[12],41%
same,Population Normal (%),[12],91%
same,Population Pyknosed Nuclei (%),[12],66%
same,Population Tubulin-Different-Phenotype (%),[12],83%
same,Total Cell Count,[12],158
